Experimental data as given in ChEMBL document CHEMBL5055631, “Antitumor properties of novel sesquiterpene lactone analogs as NFκB inhibitors that bind to the IKKβ ubiquitin-like domain (ULD)” (Eur J Med Chem, 2021).

How the values were obtained:
Type in all cases: functional
CCRF-CEM = assay: Anticancer activity against human CCRF-CEM cells assessed as cell growth inhibition incubated for 48 hrs by sulforhodamine B assay
RPMI-8226 = assay: Anticancer activity against human RPMI-8226 cells assessed as cell growth inhibition incubated for 48 hrs by SRB method
SR = assay: Anticancer activity against human SR cells assessed as cell growth inhibition incubated for 48 hrs by SRB method
Summary of the method: (§1)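 NCI-60 panel (DTP). Cells in RPMI 1640 with 5% FBS, 2 mM L-glutamine, seeded at 5,000–40,000 per well by doubling time and preincubated 24 h at 37 °C, 5% CO2. Time-zero plates TCA-fixed. DMSO stocks diluted in medium with gentamicin, tested at 100 μM, 10 μM, 1 μM, 0.1 μM and 10 nM for 48 h. Cells fixed with cold TCA, stained with SRB, absorbance read at 515 nm.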

A549 = assay: Anticancer activity against human A549 cells assessed as cell growth inhibition incubated for 48 hrs by SRB method; summary of the method: as §1
EKVX = assay: Anticancer activity against human EKVX cells assessed as cell growth inhibition incubated for 48 hrs by SRB method; summary of the method: as §1
HOP-62 = assay: Anticancer activity against human HOP-62 cells assessed as cell growth inhibition incubated for 48 hrs by SRB method; summary of the method: as §1
MOLT-4 = assay: Anticancer activity against human MOLT-4 assessed as cell growth inhibition incubated for 48 hrs by SRB method
HOP-92 = assay: Anticancer activity against human HOP-92 cells assessed as cell growth inhibition incubated for 48 hrs by SRB method
K562 = assay: Anticancer activity against human K562 cells assessed as cell growth inhibition incubated for 48 hrs by SRB method
HL-60(TB) = assay: Anticancer activity against human HL-60(TB) cells assessed as cell growth inhibition incubated for 48 hrs by SRB method
NCI-H226 = assay: Anticancer activity against human NCI-H226 cells assessed as cell growth inhibition incubated for 48 hrs by SRB method; summary of the method: as §1
NCI-H23 = assay: Anticancer activity against human NCI-H23 cells assessed as cell growth inhibition incubated for 48 hrs by SRB method; summary of the method: as §1
NCI-H460 = assay: Anticancer activity against human NCI-H460 cells assessed as cell growth inhibition incubated for 48 hrs by SRB method; summary of the method: as §1
NCI-H522 = assay: Anticancer activity against human NCI-H522 cells assessed as cell growth inhibition incubated for 48 hrs by SRB method
COLO 205 = assay: Anticancer activity against human COLO 205 cells assessed as cell growth inhibition incubated for 48 hrs by SRB method
HCC 2998 = assay: Anticancer activity against human HCC 2998 cells assessed as cell growth inhibition incubated for 48 hrs by SRB method; summary of the method: as §1
HCT-116 = assay: Anticancer activity against human HCT-116 cells assessed as cell growth inhibition incubated for 48 hrs by SRB method; summary of the method: as §1
HCT-15 = assay: Anticancer activity against human HCT-15 cells assessed as cell growth inhibition incubated for 48 hrs by SRB method; summary of the method: as §1
HT-29 = assay: Anticancer activity against human HT29 cells assessed as cell growth inhibition incubated for 48 hrs by SRB method; summary of the method: as §1
KM12 = assay: Anticancer activity against human KM12 cells assessed as cell growth inhibition incubated for 48 hrs by SRB method; summary of the method: as §1
SW-620 = assay: Anticancer activity against human SW-620 cells assessed as cell growth inhibition incubated for 48 hrs by SRB method
SF-268 = assay: Anticancer activity against human SF-268 cells assessed as cell growth inhibition incubated for 48 hrs by SRB method; summary of the method: as §1
SF-295 = assay: Anticancer activity against human SF-295 cells assessed as cell growth inhibition incubated for 48 hrs by SRB method; summary of the method: as §1
SF-539 = assay: Anticancer activity against human SF-539 cells assessed as cell growth inhibition incubated for 48 hrs by SRB method
SNB-19 = assay: Anticancer activity against human SNB-19 cells assessed as cell growth inhibition incubated for 48 hrs by SRB method; summary of the method: as §1
SNB-75 = assay: Anticancer activity against human SNB-75 cells assessed as cell growth inhibition incubated for 48 hrs by SRB method
LOX IMVI = assay: Anticancer activity against human LOX IMVI cells assessed as cell growth inhibition incubated for 48 hrs by SRB method
Malme-3M = assay: Anticancer activity against human MALME-3M cells assessed as cell growth inhibition incubated for 48 hrs by SRB method
M14 = assay: Anticancer activity against human M14 cells assessed as cell growth inhibition incubated for 48 hrs by SRB method; summary of the method: as §1
MDA-MB-435 = assay: Anticancer activity against human MDA-MB-435 cells assessed as cell growth inhibition incubated for 48 hrs by SRB method; summary of the method: as §1
SK-MEL-28 = assay: Anticancer activity against human SK-MEL-28 cells assessed as cell growth inhibition incubated for 48 hrs by SRB method; summary of the method: as §1
UACC-257 = assay: Anticancer activity against human UACC-257 assessed as cell growth inhibition incubated for 48 hrs by SRB method
Summary of the method: (§2)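 NCI-60 panel, SRB assay. Cells grown in RPMI 1640 with 5% FBS and 2 mM L-glutamine, seeded at 5,000–40,000 cells/well depending on doubling time, and preincubated 24 h at 37 °C with 5% CO2. Time-zero plates were TCA-fixed. Compounds came from DMSO stocks and were tested at 100 μM, 10 μM, 1 μM, 0.1 μM and 10 nM for 48 h. Cells were fixed with cold TCA and stained with 0.4% SRB, and the dye was solubilized in 10 mM Tris base with A515 read.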

UACC-62 = assay: Anticancer activity against human UACC-62 cells assessed as cell growth inhibition incubated for 48 hrs by SRB method; summary of the method: as §2
IGROV-1 = assay: Anticancer activity against human IGROV-1 cells assessed as cell growth inhibition incubated for 48 hrs by SRB method; summary of the method: as §1
OVCAR-4 = assay: Anticancer activity against human OVCAR-4 cells assessed as cell growth inhibition incubated for 48 hrs by SRB method
OVCAR-5 = assay: Anticancer activity against human OVCAR-5 cells assessed as cell growth inhibition incubated for 48 hrs by SRB method
OVCAR-8 = assay: Anticancer activity against human OVCAR-8 cells assessed as cell growth inhibition incubated for 48 hrs by SRB method; summary of the method: as §1
NCI/ADR-RES = assay: Anticancer activity against human NCI/ADR-RES cells assessed as cell growth inhibition incubated for 48 hrs by SRB method; summary of the method: as §1
786-0 = assay: Anticancer activity against human 786-0 cells assessed as cell growth inhibition incubated for 48 hrs by SRB method; summary of the method: as §1
A498 = assay: Anticancer activity against human A498 cells assessed as cell growth inhibition incubated for 48 hrs by SRB method; summary of the method: as §1
ACHN = assay: Anticancer activity against human ACHN cells assessed as cell growth inhibition incubated for 48 hrs by SRB method; summary of the method: as §1
CAKI-1 = assay: Anticancer activity against human CAKI-1 cells assessed as cell growth inhibition incubated for 48 hrs by SRB method; summary of the method: as §1
RXF 393 = assay: Anticancer activity against human RXF 393 cells assessed as cell growth inhibition incubated for 48 hrs by SRB method; summary of the method: as §1
TK-10 = assay: Anticancer activity against human TK-10 cells assessed as cell growth inhibition incubated for 48 hrs by SRB method; summary of the method: as §2
UO-31 = assay: Anticancer activity against human UO-31 cells assessed as cell growth inhibition incubated for 48 hrs by SRB method
Summary of the method: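 NCI-60 panel, SRB assay. Time-zero plates were TCA-fixed. Compounds came from DMSO stocks and were tested at 100 μM, 10 μM, 1 μM, 0.1 μM and 10 nM for 48 h. Cells were fixed with cold TCA and stained with 0.4% SRB, and the dye was solubilized in 10 mM Tris base with A515 read.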

PC-3 = assay: Anticancer activity against human PC-3 cells assessed as cell growth inhibition incubated for 48 hrs by SRB method; summary of the method: as §1
DU-145 = assay: Anticancer activity against human DU-145 cells assessed as cell growth inhibition incubated for 48 hrs by SRB method; summary of the method: as §1
MCF7 = assay: Anticancer activity against human MCF7 cells assessed as cell growth inhibition incubated for 48 hrs by SRB method; summary of the method: as §1
MDA-MB-231 = assay: Anticancer activity against human MDA-MB-231 cells assessed as cell growth inhibition incubated for 48 hrs by SRB method; summary of the method: as §1
[1] = Anticancer activity against human HS 578T cells assessed as cell growth inhibition incubated for 48 hrs by SRB method
BT-549 = assay: Anticancer activity against human BT-549 cells assessed as cell growth inhibition incubated for 48 hrs by SRB method; summary of the method: as §1
T47D = assay: Anticancer activity against human T47D cells assessed as cell growth inhibition incubated for 48 hrs by SRB method; summary of the method: as §1
MDA-MB-468 = assay: Anticancer activity against human MDA-MB-468 cells assessed as cell growth inhibition incubated for 48 hrs by SRB method; summary of the method: as §1

## C=C1C(=O)O[C@H]2[C@H]1CC/C(COC(=O)NCCc1cccc(OC)c1)=C\CC[C@@]1(C)O[C@@H]21
CCRF-CEM
  GI50: 0.34 µM
RPMI-8226
  GI50: 0.91 µM
SR
  GI50: 0.51 µM
A549
  GI50: 7.28 µM
EKVX
  GI50: 1.78 µM
HOP-62
  GI50: 4.39 µM
MOLT-4
  GI50: 2.09 µM
HOP-92
  GI50: 1.84 µM
K562
  GI50: 0.61 µM
HL-60(TB)
  GI50: 1.36 µM
NCI-H226
  GI50: 1.57 µM
NCI-H23
  GI50: 1.86 µM
NCI-H460
  GI50: 3.94 µM
NCI-H522
  GI50: 1.02 µM
COLO 205
  GI50: 1.55 µM
HCC 2998
  GI50: 1.68 µM
HCT-116
  GI50: 0.71 µM
HCT-15
  GI50: 1.02 µM
HT-29
  GI50: 1.14 µM
KM12
  GI50: 4.27 µM
SW-620
  GI50: 0.52 µM
SF-268
  GI50: 1.78 µM
SF-295
  GI50: 7.26 µM
SF-539
  GI50: 1.49 µM
SNB-19
  GI50: 1.43 µM
SNB-75
  GI50: 1.47 µM
LOX IMVI
  GI50: 1.34 µM
Malme-3M
  GI50: 1.84 µM
M14
  GI50: 1.29 µM
MDA-MB-435
  GI50: 1.58 µM
SK-MEL-28
  GI50: 1.73 µM
UACC-257
  GI50: 1.99 µM
UACC-62
  GI50: 6.23 µM
IGROV-1
  GI50: 1.53 µM
OVCAR-4
  GI50: 1.26 µM
OVCAR-5
  GI50: 0.99 µM
OVCAR-8
  GI50: 1.78 µM
NCI/ADR-RES
  GI50: 2.25 µM
786-0
  GI50: 2.26 µM
A498
  GI50: 2.95 µM
ACHN
  GI50: 1.37 µM
CAKI-1
  GI50: 2.35 µM
RXF 393
  GI50: 1.12 µM
TK-10
  GI50: 1.19 µM
UO-31
  GI50: 0.67 µM
PC-3
  GI50: 1.61 µM
DU-145
  GI50: 1.39 µM
MCF7
  GI50: 2.3 µM
MDA-MB-231
  GI50: 0.89 µM
[1]
  GI50: 0.49 µM
BT-549
  GI50: 1.56 µM
T47D
  GI50: 3.43 µM
MDA-MB-468
  GI50: 0.85 µM

## C=C1C(=O)O[C@@H]2C3O[C@]3(C)CC/C=C(\C)CC[C@@H]12 (stereo partly specified)
HCT-116
  GI50: 10 µM
UACC-62
  GI50: 3.48 µM
TK-10
  GI50: 10 µM
